hERG rescue – compounds protecting human hERG from proarrhythmic drug block. Q12809. 0.51% of 310,000 active. CHO-hERG, FluxOR thallium flux, dofetilide IC70 present. AID 1511. activation (rescue from dofetilide block), less the hit threshold, % at 10 µM;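 active = activation above the mean of controls blocked by dofetilide plus 5 SD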;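 note: thallium influx through hERG after potassium depolarization seen as dye fluorescence rise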
KCNQ1 act – potentiates or activates the human KCNQ1 potassium channel; B-score at 10 µM; 0.35% of 310,000 active; CHO-K1 KCNQ1, thallium flux FluxOR fluorescence; hits give high values; P51787;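 active = fluorescence ratio B-score, a plate-corrected score, at least three library SD, with initial intensity B-score within 5 SD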
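Assay system: stable KCNQ1 CHO-K1 line; medium: assay buffer, equal DMSO in all wells; timing: 90 min dye loading and 20 min compound exposure, both at room temperature; technique: kinetic FluxOR thallium fluorescence, 10-s 1-Hz baseline, 110-s post-stimulus read; read-out basis: B score of baseline-normalized fluorescence ratio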
KCNQ1 inh – blocks the human KCNQ1 potassium channel; 1.3% of 310,000 active; P51787; B-score at 10 µM; AID 2642; CHO-K1 KCNQ1, FluxOR thallium flux fluorescence; hits give high values;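 active = compounds whose thallium flux B-score, printed positive for inhibition, exceeds three library SD while starting fluorescence stays within three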;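 note: channel opened by potassium depolarization with thallium stimulus after 20 min compound exposure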
KCNK9 inh – blocks the human KCNK9 two-pore domain potassium channel; HEK293 KCNK9, FluxOR thallium flux fluorescence; hits give low values; B-score at 10 µM; 1.2% of 310,000 active;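 active = ratio B-score over 3 SD below the library mean, with starting fluorescence within 5 SD of its mean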;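 note: negative B-score means less thallium flux so channel inhibition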
KCNK3 block – human KCNK3 channel inhibition, primary screen; AID 602410; B-score at 10 µM; 0.84% of 340,000 active; CHO-KCNK3 thallium flux, FluxOR fluorescence; hits give low values;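 active = B-score under library mean minus 4 SD, starting fluorescence ratio at most library mean plus 5 SD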;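 note: more negative B-score means stronger inhibition of thallium flux through KCNK3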
KCC2 mod – modulates chloride dependent transport by human KCC2; KCC2 cells, thallium flux FluoZin-2 fluorescence; B-score of Tl+ flux slope (higher = more flux/activation; lower = inhibition) at 10 µM; 2.2% of 190,000 active; Q9H2X9;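 active = thallium flux slope and its plate-corrected score both differing from the plate sample mean at a set confidence after two filtering rounds, in either direction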;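 note: slope of fluorescence scaled to starting intensity during 10 to 20 s after thallium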
Target sequence (Q9H2X9 whole entry, looked up): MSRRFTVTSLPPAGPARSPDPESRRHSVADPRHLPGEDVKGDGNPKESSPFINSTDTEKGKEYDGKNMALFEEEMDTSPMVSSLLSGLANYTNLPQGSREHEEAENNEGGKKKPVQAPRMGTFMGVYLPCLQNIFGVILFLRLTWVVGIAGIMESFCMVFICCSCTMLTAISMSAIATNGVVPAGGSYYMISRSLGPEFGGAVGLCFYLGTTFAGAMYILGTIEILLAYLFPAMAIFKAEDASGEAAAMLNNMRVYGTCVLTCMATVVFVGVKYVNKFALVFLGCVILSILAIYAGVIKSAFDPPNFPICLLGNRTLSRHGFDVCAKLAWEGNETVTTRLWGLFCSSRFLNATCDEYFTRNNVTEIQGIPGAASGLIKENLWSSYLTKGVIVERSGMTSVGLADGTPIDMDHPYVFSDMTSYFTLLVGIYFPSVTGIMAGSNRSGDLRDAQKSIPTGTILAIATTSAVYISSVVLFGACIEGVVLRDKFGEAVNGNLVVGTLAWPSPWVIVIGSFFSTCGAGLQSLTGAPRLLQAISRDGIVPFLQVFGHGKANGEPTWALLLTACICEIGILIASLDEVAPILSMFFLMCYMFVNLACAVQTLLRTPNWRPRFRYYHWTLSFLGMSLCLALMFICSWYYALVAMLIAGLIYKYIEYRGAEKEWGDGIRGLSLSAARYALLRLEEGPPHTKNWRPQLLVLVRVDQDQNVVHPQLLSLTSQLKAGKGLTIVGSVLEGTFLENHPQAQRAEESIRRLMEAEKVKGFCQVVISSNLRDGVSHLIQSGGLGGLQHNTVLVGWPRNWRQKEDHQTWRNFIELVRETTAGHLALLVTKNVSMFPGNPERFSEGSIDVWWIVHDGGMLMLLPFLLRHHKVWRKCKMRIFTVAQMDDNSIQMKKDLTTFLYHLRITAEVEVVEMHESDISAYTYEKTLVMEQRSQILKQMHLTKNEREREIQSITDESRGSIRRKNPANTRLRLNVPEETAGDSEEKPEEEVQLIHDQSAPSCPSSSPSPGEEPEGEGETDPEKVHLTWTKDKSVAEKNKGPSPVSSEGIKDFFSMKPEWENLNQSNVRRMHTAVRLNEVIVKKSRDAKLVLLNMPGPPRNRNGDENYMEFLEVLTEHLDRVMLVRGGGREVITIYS
KCNK9 block conf – human KCNK9 inhibitor confirmation; shares compounds with KCNK9 inh; HEK293 KCNK9 cells, FluxOR thallium flux fluorescence; inhibition, % at 10 µM; 43% of 4,900 active;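 active = thallium signal inhibited by more than 5 SD of the compound-free buffer control wells, on both duplicate plates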;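 note: 0% = assay buffer control wells without compound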
Kir21 sel – mouse Kir2.1 off-target activity of KCNK9 modulators. Kir2.1 cells, FluxOR thallium flux fluorescence. shares compounds with KCNK9 inh. inhibition, % at 10 µM. 4% of 4,900 active;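 active = thallium signal drop more than 5 SD beyond the mean of the no-compound control wells, seen in both duplicate plates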;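 note: signal is fluorescence rise after thallium addition divided by baseline fluorescence; plate controls were assay buffer only for no effect and full block by chlorpromazine control for full effect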
KCNK9 uninduced – non-induced cell nonspecific activity of KCNK9 modulators. shares compounds with KCNK9 inh. non-induced KCNK9-HEK293, FluxOR thallium flux. inhibition, % at 10 µM. 40% of 4,900 active;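 active = thallium signal drop beyond 5 SD of the untreated control mean, on both duplicate plates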;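 note: plate controls were buffer only IC0 wells for no effect and SID17386958 at its maximal inhibitory level for full effect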
Numbers without * were called inactive. In the library only some 4.1% were active in any assay of this set; here they are far more common.

`Cc1ccc(-c2nnc(N3CCCCC3)c3ccccc23)cc1S(=O)(=O)NCC1CCCO1` (stereo not drawn) gave hERG rescue -19.6, KCNQ1 act inactive, KCNQ1 inh inactive, KCNK9 inh -11.8*, KCNK3 block inactive, KCNK9 block conf inactive, Kir21 sel inactive and KCNK9 uninduced inactive.
`CC(C)Cn1c(/C=N/Nc2nc3ccccc3[nH]2)nc2ccccc21` gave hERG rescue -3.7, KCNQ1 act inactive, KCNQ1 inh 11*, KCNK9 inh inactive, KCNK3 block inactive, KCC2 mod -0.138, KCNK9 block conf 27.0%*, Kir21 sel inactive and KCNK9 uninduced inactive.
Screening O=C(Nc1c2c(nn1-c1ccccc1)CS(=O)(=O)C2)c1ccccc1Br returned hERG rescue -12.4, KCNQ1 act inactive, KCNQ1 inh inactive, KCNK9 inh inactive and KCNK3 block inactive.
`COc1cc(C(CCN2CCN(c3ccccc3)CC2)c2c(OC)cc(OC)c3c(C)cc(=O)oc23)cc(OC)c1OC` (stereo not drawn) gave hERG rescue -13.9, KCNQ1 act inactive, KCNQ1 inh inactive, KCNK9 inh inactive, KCNK3 block inactive, KCC2 mod 0.837, KCNK9 block conf inactive, Kir21 sel inactive and KCNK9 uninduced inactive.
`C=CCOc1ccc(/C(O)=C2/C(=O)C(=O)N(CCCn3ccnc3)C2c2ccco2)cc1` (stereo not drawn) gave hERG rescue -7.9, KCNQ1 act inactive, KCNQ1 inh inactive, KCNK9 inh inactive, KCNK3 block inactive and KCC2 mod 0.237.
For C=CCOc1ccc(CN(C)C(=O)CNC(=O)c2ccc(-c3ccccc3)cc2)cc1 the results were hERG rescue 0.9, KCNQ1 act inactive, KCNQ1 inh inactive, KCNK9 inh inactive and KCNK3 block inactive.
CC(C)(C)CC(=O)Nc1nnc(SCC(=O)NC2CCCCC2)s1 was read as hERG rescue -6.7, KCNQ1 act inactive, KCNQ1 inh inactive, KCNK9 inh inactive and KCNK3 block inactive.
Screening Cc1ccsc1/C=C/c1ccc2cccc(O)c2n1 returned hERG rescue -0.5, KCNQ1 act inactive, KCNQ1 inh inactive, KCNK9 inh inactive, KCNK3 block inactive and KCC2 mod 1.37.
`CCOC(=O)[C@H]1[C@H]2COc3ccc(C)cc3[C@@H]2N2C(=O)c3cc(F)ccc3NC(=O)[C@@]12C` gave KCNK3 block inactive.
`O=C(Nc1ccc(N2CCOCC2)cc1)c1ccc2nc(-c3ccco3)c(-c3ccco3)nc2c1` gave hERG rescue 0.1, KCNQ1 act inactive, KCNQ1 inh inactive, KCNK9 inh inactive, KCNK3 block inactive and KCC2 mod -0.453.
For Cc1cccc(OCc2nc(-c3ccc(Br)o3)no2)c1 the results were hERG rescue -7.1, KCNQ1 act inactive, KCNQ1 inh inactive, KCNK9 inh inactive, KCNK3 block inactive, KCC2 mod -0.179, KCNK9 block conf inactive, Kir21 sel inactive and KCNK9 uninduced 23.5%*.
For O=C(NCCCN1CCOCC1)c1onc(CSc2ccc(F)c(F)c2)c1C(=O)NCCCN1CCOCC1 the results were hERG rescue -9.2, KCNQ1 act inactive, KCNQ1 inh inactive, KCNK9 inh inactive and KCNK3 block inactive.
For COc1ccc(-c2noc3c2-c2nc(C4CCCCC4)sc2CC3)cc1 the results were hERG rescue -16.5, KCNQ1 act inactive, KCNQ1 inh inactive, KCNK9 inh inactive, KCNK3 block inactive, KCNK9 block conf inactive, Kir21 sel inactive and KCNK9 uninduced 24.0%*.
`Cc1cccc(CN2CCN(C(=O)c3cccc4ccccc34)CC2)c1` gave hERG rescue -8.5, KCNQ1 act inactive, KCNQ1 inh inactive, KCNK9 inh inactive, KCNK3 block inactive, KCNK9 block conf inactive, Kir21 sel inactive and KCNK9 uninduced inactive.
Screening CCCC/C=C/C(NC(=O)CCc1ccccc1)c1ccccc1 (stereo not drawn) returned hERG rescue -4.8, KCNQ1 act inactive, KCNQ1 inh inactive, KCNK9 inh -10*, KCNK3 block inactive, KCC2 mod -4.31, KCNK9 block conf 47.5%*, Kir21 sel inactive and KCNK9 uninduced 35.0%*.
Screening Cc1cccc(Nc2nc(NCc3ccco3)c3ccccc3n2)c1 returned hERG rescue -24.6, KCNQ1 act inactive, KCNQ1 inh 10*, KCNK9 inh -8.13*, KCNK3 block inactive, KCC2 mod 0.466, KCNK9 block conf 49.0%*, Kir21 sel 86.0%* and KCNK9 uninduced inactive.
`CCn1nnnc1SCC(=O)Nc1sc(C)c(C)c1C#N` gave hERG rescue -6.3, KCNQ1 act inactive, KCNQ1 inh inactive, KCNK9 inh inactive, KCNK3 block inactive and KCC2 mod -1.01.
Screening C=CCn1c(SCC(=O)Nc2ccccc2C)nc2sc(C)c(C)c2c1=O returned hERG rescue -1.0, KCNQ1 act inactive, KCNQ1 inh inactive, KCNK9 inh inactive, KCNK3 block inactive and KCC2 mod -0.00688.
`Cc1cc(OCC(O)CNC(C)c2ccccc2)ccc1C(C)C` (stereo not drawn) gave hERG rescue -7.1, KCNQ1 act inactive, KCNQ1 inh inactive, KCNK9 inh inactive and KCNK3 block inactive.
`Cc1cc(NC(=O)CN2C(=O)N(C)C3(CCCCC3)C2=O)ccc1Br` gave KCNK3 block inactive.
O=S(=O)(c1ccc(Br)s1)N1CCN(CCc2ccccc2)CC1 was read as KCNK3 block inactive.
`Cc1ccc(S(=O)(=O)Nc2c(C)cc(C)nc2Cl)cc1` gave hERG rescue -7.3, KCNQ1 act inactive, KCNQ1 inh inactive, KCNK9 inh inactive and KCNK3 block inactive.
O=C(CN(CCc1ccccc1)Cc1ccccc1)Oc1ccccc1P(=O)(O)O was read as hERG rescue -7.7, KCNQ1 act inactive, KCNQ1 inh inactive, KCNK9 inh inactive and KCNK3 block inactive.

Screening data as filed in PubChem.
